Tests used:
[1] = target: Matrix metalloproteinase-9 (Homo sapiens, UniProt P14780); test: Inhibition of human active MMP9 using (7-methoxycoumarin-4-yl)acetyl-Pro-Leu-Gly-Leu-(3-(2,4-dinitrophenyl)-L-2,3-diamino-propionyl)Ala-Arg-NH2 as substrate preincubated for 30 mins followed by substrate addition and measured for 10 mins by fluorescence assay
Procedure, shortened: (§1)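 Human active enzyme at 2 nM was preincubated with compound (10 pM–1 mM) for 30 min at 37 °C in 50 mM Tris·HCl pH 7.5 with 0.2 M NaCl, 5 mM CaCl2, […] ZnSO4 and 0.05% Brij 35. Substrate was then added and fluorescence (ex 330/em 390 nm) followed at 37 °C. Initial 10-min linear rates were plotted against inhibitor concentration. IC50 is the mean of three experiments.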

[2] = target: 72 kDa type IV collagenase (Homo sapiens, UniProt P08253); test: Inhibition of human active MMP2 using (7-methoxycoumarin-4-yl)acetyl-Pro-Leu-Gly-Leu-(3-(2,4-dinitrophenyl)-L-2,3-diamino-propionyl)Ala-Arg-NH2 as substrate preincubated for 30 mins followed by substrate addition and measured for 10 mins by fluorescence assay; procedure, shortened: as §1
Sequence of 72 kDa type IV collagenase (P08253 whole entry): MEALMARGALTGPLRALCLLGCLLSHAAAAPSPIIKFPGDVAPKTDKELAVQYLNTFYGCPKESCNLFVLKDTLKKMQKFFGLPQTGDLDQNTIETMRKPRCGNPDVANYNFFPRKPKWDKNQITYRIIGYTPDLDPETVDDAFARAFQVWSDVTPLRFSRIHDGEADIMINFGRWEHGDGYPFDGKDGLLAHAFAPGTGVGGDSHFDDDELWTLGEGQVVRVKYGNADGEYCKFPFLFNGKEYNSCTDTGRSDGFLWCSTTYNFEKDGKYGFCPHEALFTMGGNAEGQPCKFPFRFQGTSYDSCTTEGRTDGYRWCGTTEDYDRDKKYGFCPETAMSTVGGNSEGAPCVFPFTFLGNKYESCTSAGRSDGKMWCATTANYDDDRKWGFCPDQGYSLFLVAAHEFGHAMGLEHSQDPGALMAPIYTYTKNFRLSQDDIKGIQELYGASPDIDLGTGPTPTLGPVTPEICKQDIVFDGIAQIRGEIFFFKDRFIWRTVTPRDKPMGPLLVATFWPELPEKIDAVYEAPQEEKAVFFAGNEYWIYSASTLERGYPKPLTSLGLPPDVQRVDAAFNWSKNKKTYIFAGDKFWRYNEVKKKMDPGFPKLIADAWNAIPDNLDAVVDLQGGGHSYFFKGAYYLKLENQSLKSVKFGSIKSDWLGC

Collagenase 3 = Collagenase 3 (Homo sapiens, UniProt P45452); test: Inhibition of human active MMP13 using (7-methoxycoumarin-4-yl)acetyl-Pro-Leu-Gly-Leu-(3-(2,4-dinitrophenyl)-L-2,3-diamino-propionyl)Ala-Arg-NH2 as substrate preincubated for 30 mins followed by substrate addition and measured for 10 mins by fluorescence assay; procedure, shortened: as §1
Neutrophil collagenase = Neutrophil collagenase (Homo sapiens, UniProt P22894); test: Inhibition of human active MMP8 using (7-methoxycoumarin-4-yl)acetyl-Pro-Leu-Gly-Leu-(3-(2,4-dinitrophenyl)-L-2,3-diamino-propionyl)Ala-Arg-NH2 as substrate preincubated for 30 mins followed by substrate addition and measured for 10 mins by fluorescence assay; procedure, shortened: as §1
Sequence of Neutrophil collagenase (P22894 whole entry): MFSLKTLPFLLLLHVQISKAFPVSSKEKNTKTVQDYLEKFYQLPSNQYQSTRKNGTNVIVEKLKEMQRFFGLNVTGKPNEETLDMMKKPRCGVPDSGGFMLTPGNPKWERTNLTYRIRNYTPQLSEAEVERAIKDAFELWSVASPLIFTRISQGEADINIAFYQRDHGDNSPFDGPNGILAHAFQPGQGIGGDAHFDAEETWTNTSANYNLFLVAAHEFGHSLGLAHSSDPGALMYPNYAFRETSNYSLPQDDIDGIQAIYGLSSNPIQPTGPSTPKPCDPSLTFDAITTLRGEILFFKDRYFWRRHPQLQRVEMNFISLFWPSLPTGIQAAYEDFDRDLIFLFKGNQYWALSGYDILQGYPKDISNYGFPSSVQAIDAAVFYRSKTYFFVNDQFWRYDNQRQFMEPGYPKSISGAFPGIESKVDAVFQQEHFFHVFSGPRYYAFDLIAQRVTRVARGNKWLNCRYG

Sequence of Matrix metalloproteinase-9 (P14780 whole entry): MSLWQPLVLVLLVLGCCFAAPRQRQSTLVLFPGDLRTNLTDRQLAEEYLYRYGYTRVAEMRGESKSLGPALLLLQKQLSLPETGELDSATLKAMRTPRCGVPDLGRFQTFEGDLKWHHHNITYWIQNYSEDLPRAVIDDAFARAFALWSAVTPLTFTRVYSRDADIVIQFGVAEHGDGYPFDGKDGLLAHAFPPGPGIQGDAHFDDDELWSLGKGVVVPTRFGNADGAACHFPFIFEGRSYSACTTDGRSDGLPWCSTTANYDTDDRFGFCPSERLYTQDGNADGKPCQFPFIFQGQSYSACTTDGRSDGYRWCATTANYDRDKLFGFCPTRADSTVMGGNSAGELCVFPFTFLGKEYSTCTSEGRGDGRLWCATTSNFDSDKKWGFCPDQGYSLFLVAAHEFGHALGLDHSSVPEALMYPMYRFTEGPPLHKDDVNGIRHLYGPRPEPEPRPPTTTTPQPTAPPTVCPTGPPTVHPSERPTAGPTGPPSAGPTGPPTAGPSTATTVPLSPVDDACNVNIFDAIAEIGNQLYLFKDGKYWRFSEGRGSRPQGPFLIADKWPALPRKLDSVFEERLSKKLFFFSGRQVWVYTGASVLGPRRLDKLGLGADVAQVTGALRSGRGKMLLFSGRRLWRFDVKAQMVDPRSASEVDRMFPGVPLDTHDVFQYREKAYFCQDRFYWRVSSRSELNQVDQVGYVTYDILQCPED

**Q.** Which results are given for O=C1NC(=O)C(CCCCCCCC(F)CF)(Cc2ccccc2)C(=O)N1 (stereo not drawn)?
**A.** IC50 ([1]; read-out: IC50): 60 nM; IC50 ([2]; read-out: IC50): 320 nM; IC50 (Collagenase 3; read-out: IC50): 163 nM; IC50 (Neutrophil collagenase; read-out: IC50): 180 nM

**Q.** Which IC50 ([1]; read-out: IC50) does the source give for COc1ccc(CC2(CCCCCCCC(F)CF)C(=O)NC(=O)NC2=O)cc1 (racemic) here?
**A.** 26 nM

**Q.** And the IC50 ([2]; read-out: IC50)?
**A.** 139 nM

**Q.** And the IC50 (Collagenase 3; read-out: IC50)?
**A.** 64 nM

**Q.** And the IC50 (Neutrophil collagenase; read-out: IC50)?
**A.** 110 nM

**Q.** How did the IC50 ([1]; read-out: IC50) turn out when CCCCCCCCC1(Cc2ccccc2)C(=O)NC(=O)NC1=O was run?
**A.** 22 nM

**Q.** And the IC50 ([2]; read-out: IC50)?
**A.** 288 nM

**Q.** And the IC50 (Collagenase 3; read-out: IC50)?
**A.** 214 nM

**Q.** What about the IC50 (Neutrophil collagenase; read-out: IC50) of the same compound?
**A.** 157 nM

**Q.** With COc1ccc(CC2(CCCCCCC(F)CF)C(=O)NC(=O)NC2=O)cc1 (stereo not drawn) as the compound, how does the IC50 ([1]; read-out: IC50) read?
**A.** 47 nM

**Q.** And the IC50 ([2]; read-out: IC50)?
**A.** 411 nM

**Q.** And the IC50 (Collagenase 3; read-out: IC50)?
**A.** 17 nM

**Q.** What about the IC50 (Neutrophil collagenase; read-out: IC50) of the same compound?
**A.** 165 nM

**Q.** CCCCCCCCCC1(Cc2ccc(OC)cc2)C(=O)NC(=O)NC1=O was tested. Which IC50 ([1]; read-out: IC50) did it give?
**A.** 93 nM

**Q.** And the IC50 ([2]; read-out: IC50)?
**A.** 94 nM

**Q.** What about the IC50 (Collagenase 3; read-out: IC50) of the same compound?
**A.** 83 nM

**Q.** And the IC50 (Neutrophil collagenase; read-out: IC50)?
**A.** 84 nM

**Q.** What does the source list for O=C1NC(=O)C(CCCCCCCC(F)(F)F)(Cc2ccccc2)C(=O)N1?
**A.** IC50 ([1]; read-out: IC50): 52 nM; IC50 ([2]; read-out: IC50): 567 nM; IC50 (Collagenase 3; read-out: IC50): 753 nM; IC50 (Neutrophil collagenase; read-out: IC50): 229 nM

**Q.** For CCCCCCCCCC1(Cc2ccccc2)C(=O)NC(=O)NC1=O, which IC50 ([1]; read-out: IC50) is on record?
**A.** 5 nM

**Q.** What about the IC50 ([2]; read-out: IC50) of the same compound?
**A.** 210 nM

**Q.** And the IC50 (Collagenase 3; read-out: IC50)?
**A.** 180 nM

**Q.** What about the IC50 (Neutrophil collagenase; read-out: IC50) of the same compound?
**A.** 96 nM

**Q.** With COc1ccc(CC2(CCCCCCCC(C)C)C(=O)NC(=O)NC2=O)cc1 as the compound, how does the IC50 ([1]; read-out: IC50) read?
**A.** 60 nM

**Q.** And the IC50 ([2]; read-out: IC50)?
**A.** 207 nM

**Q.** What about the IC50 (Collagenase 3; read-out: IC50) of the same compound?
**A.** 225 nM

**Q.** What about the IC50 (Neutrophil collagenase; read-out: IC50) of the same compound?
**A.** 281 nM

**Q.** How did the IC50 ([1]; read-out: IC50) turn out when COc1ccc(CC2(CCCCCCCC(F)(F)F)C(=O)NC(=O)NC2=O)cc1 was run?
**A.** 62 nM

**Q.** And the IC50 ([2]; read-out: IC50)?
**A.** 209 nM

**Q.** What about the IC50 (Collagenase 3; read-out: IC50) of the same compound?
**A.** 177 nM

**Q.** And the IC50 (Neutrophil collagenase; read-out: IC50)?
**A.** 187 nM

**Q.** O=C1NC(=O)C(CCCCCCC(F)CF)(Cc2ccccc2)C(=O)N1 (stereo not drawn) was tested. Which IC50 ([1]; read-out: IC50) did it give?
**A.** 123 nM

**Q.** And the IC50 ([2]; read-out: IC50)?
**A.** 253 nM

**Q.** What about the IC50 (Collagenase 3; read-out: IC50) of the same compound?
**A.** 127 nM

**Q.** What about the IC50 (Neutrophil collagenase; read-out: IC50) of the same compound?
**A.** 125 nM

**Q.** What does the source list for CCCCCCCCC1(Cc2ccc(OC)cc2)C(=O)NC(=O)NC1=O?
**A.** IC50 ([1]; read-out: IC50): 3 nM; IC50 ([2]; read-out: IC50): 42 nM; IC50 (Collagenase 3; read-out: IC50): 94 nM; IC50 (Neutrophil collagenase; read-out: IC50): 73 nM

**Q.** For CC(C)CCCCCCCC1(Cc2ccccc2)C(=O)NC(=O)NC1=O, which IC50 [1] is on record?
**A.** Nd(Insoluble)

**Q.** And the IC50 [2]?
**A.** Nd(Insoluble)

**Q.** And the IC50 (Collagenase 3)?
**A.** Nd(Insoluble)

**Q.** What about the IC50 (Neutrophil collagenase) of the same compound?
**A.** Nd(Insoluble)
